For data set [1], the system named is Escherichia coli. Nature of the data set: Induction of biofilm formation in Escherichia coli K-12 ER2718 assessed as concentration required for 50% promotion of biofilm formation after 24 hrs by crystal violet staining-based assay. The class given is functional. The method in brief:
(§1)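 For strong inducers of E. coli biofilm, dose-response curves were run in the static crystal violet assay. PC25, PC50 and PC75 are the concentrations promoting biofilm formation by 25%, 50% and 75%.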

Data set [2] relates to Escherichia coli. As to the kind of experiment: Induction of biofilm formation in Escherichia coli K-12 ER2718 assessed as concentration required for 25% promotion of biofilm formation after 24 hrs by crystal violet staining-based assay. The class given is functional. The method in brief: as §1
Data set [3] deals with Escherichia coli. As to the kind of experiment: Antimicrobial activity against Escherichia coli K-12 ER2718 assessed as effect on planktonic growth at PC75 after 2 to 24 hrs by colony count method. The class given is organism-based. As to conditions: in vivo.
The test system of data set [4] is Escherichia coli. As to the kind of experiment: Antimicrobial activity against Escherichia coli K-12 ER2718 assessed as effect on planktonic growth at PC50 after 2 to 24 hrs by colony count method. The note with it: in vivo. The data set is classed as organism-based.
For data set [5], the system named is Escherichia coli. Nature of the data set: Antimicrobial activity against Escherichia coli K-12 ER2718 assessed as effect on planktonic growth at PC25 after 2 to 24 hrs by colony count method. The data set is classed as organism-based.
The subject of data set [6] is Escherichia coli. Nature of the data set: Antimicrobial activity against Escherichia coli K-12 ER2718 assessed as effect on planktonic growth at PC75 after 2 to 24 hrs. The data set is classed as organism-based. The note with it: in vivo.
Data set [7] has as its system Escherichia coli. As to the kind of experiment: Antimicrobial activity against Escherichia coli K-12 ER2718 assessed as effect on planktonic growth at PC50 after 2 to 24 hrs. The class given is organism-based.
Data set [8] concerns Escherichia coli. Nature of the data set: Antimicrobial activity against Escherichia coli K-12 ER2718 assessed as effect on planktonic growth at PC25 after 2 to 24 hrs. The class given is organism-based.
In data set [9] the test system is Staphylococcus aureus. As to the kind of experiment: Antimicrobial activity against methicillin-resistant Staphylococcus aureus BAA 44 assessed as effect on planktonic growth at IC50 after 2 to 24 hrs by colony count method. The data set is classed as organism-based. The note with it: in vivo.
Data set [10] concerns Staphylococcus aureus. As to the kind of experiment: Antimicrobial activity against Staphylococcus aureus 29213 assessed as effect on planktonic growth at IC50 after 2 to 24 hrs by colony count method. The data set is classed as organism-based. The note with it: in vivo.
In data set [11] the test system is Acinetobacter baumannii. Nature of the data set: Antimicrobial activity against Acinetobacter baumannii 19606 assessed as effect on planktonic growth at IC50 after 2 to 24 hrs by colony count method. On the set-up: species or system ATCC 19606.
Data set [12] concerns Escherichia coli. Nature of the data set: Antimicrobial activity against Escherichia coli K-12 ER2718 assessed as effect on planktonic growth at IC50 after 2 to 24 hrs by colony count method. The class given is organism-based.
Data set [13] deals with Staphylococcus aureus. Nature of the data set: Antimicrobial activity against methicillin-resistant Staphylococcus aureus BAA 44 assessed as effect on planktonic growth at IC50 after 2 to 24 hrs. The data set is classed as organism-based. As to conditions: in vivo.
Data set [14] relates to Staphylococcus aureus. As to the kind of experiment: Antimicrobial activity against Staphylococcus aureus 29213 assessed as effect on planktonic growth at IC50 after 2 to 24 hrs. The class given is organism-based. The note with it: in vivo.
Data set [15] relates to Acinetobacter baumannii. Nature of the data set: Antimicrobial activity against Acinetobacter baumannii 19606 assessed as effect on planktonic growth at IC50 after 2 to 24 hrs. On the set-up: species or system ATCC 19606.
The test system of data set [16] is Escherichia coli. Nature of the data set: Antimicrobial activity against Escherichia coli K-12 ER2718 assessed as effect on planktonic growth at IC50 after 2 to 24 hrs. The data set is classed as organism-based.
The test system of data set [17] is Escherichia coli. As to the kind of experiment: Induction of biofilm formation in Escherichia coli K-12 ER2718 at 50 uM after 24 hrs by crystal violet staining-based assay relative to control. The class given is functional. The method in brief:
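Static biofilm assay with compounds at 50 μM and crystal violet read-out, relative to an untreated control. Compounds increasing biofilm by less than 50% were called inducers, and by more than 50% strong inducers.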

Data set [18] has as its system Staphylococcus aureus. Nature of the data set: Inhibition of biofilm formation in methicillin-resistant Staphylococcus aureus BAA 44 after 24 hrs by crystal violet staining-based assay. The class given is functional, organism-based. The note with it: BAA 44, 24 h. The procedure, abridged:
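Static biofilm development in MRSA, read out by crystal violet staining against an untreated control. Initial screen at 150 μM. Inhibitors then went to dose-response, with IC50 taken as the concentration giving 50% inhibition of biofilm growth. Induction was judged at 50 μM: under 50% induction counted as "inducer", over 50% as "strong inducer".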

Data set [19] has as its system Staphylococcus aureus. As to the kind of experiment: Inhibition of biofilm formation in Staphylococcus aureus 29213 after 24 hrs by crystal violet staining-based assay. The class given is functional, organism-based. The note with it: Staphylococcus aureus, 29213, 24 h. The method in brief:
(§2)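 Compounds active in the 150 μM screen were taken into dose-response studies under static conditions with a crystal violet read-out. IC50 is the concentration that inhibits 50% of biofilm growth relative to an untreated control.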

Data set [20] concerns Acinetobacter baumannii. As to the kind of experiment: Inhibition of biofilm formation in Acinetobacter baumannii 19606 at 150 uM after 24 hrs by crystal violet staining-based assay relative to control. The data set is classed as functional. As to conditions: ATCC 19606 = CIP 70.34 = JCM 6841, 24 h.
Data set [21] concerns Escherichia coli. Nature of the data set: Antimicrobial activity against Escherichia coli K-12 ER2718 assessed as effect on planktonic growth at PC75 in presence of N-(2-(4-(((3aR,8aR)-1,2,3,3a,8,8a-hexahydropyrrolo[2,3-b]indol-3a-yl)methyl)-1H-1,2,3-triazol-1-yl)ethyl)-4-hexylbenzamide. As to conditions: in vivo. The data set is classed as organism-based.
Data set [22] has as its system Escherichia coli. As to the kind of experiment: Antimicrobial activity against Escherichia coli K-12 ER2718 assessed as effect on planktonic growth at PC50 in presence of N-(2-(4-(((3aR,8aR)-1,2,3,3a,8,8a-hexahydropyrrolo[2,3-b]indol-3a-yl)methyl)-1H-1,2,3-triazol-1-yl)ethyl)-4-hexylbenzamide. The data set is classed as organism-based. As to conditions: in vivo.
In data set [23] the test system is Escherichia coli. As to the kind of experiment: Antimicrobial activity against Escherichia coli K-12 ER2718 assessed as effect on planktonic growth at PC25 in presence of N-(2-(4-(((3aR,8aR)-1,2,3,3a,8,8a-hexahydropyrrolo[2,3-b]indol-3a-yl)methyl)-1H-1,2,3-triazol-1-yl)ethyl)-4-hexylbenzamide. The data set is classed as organism-based.
The subject of data set [24] is Escherichia coli. As to the kind of experiment: Reversal of N-(2-(4-(((3aR,8aR)-1,2,3,3a,8,8a-hexahydropyrrolo[2,3-b]indol-3a-yl)methyl)-1H-1,2,3-triazol-1-yl)ethyl)-4-hexylbenzamide-induced biofilm inhibition in Escherichia coli K-12 ER2718 at PC75 relative to control. The class given is functional. Also on record: scale not given: the % may be the effect or the level left. The method in brief: (§3)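 E. coli static crystal violet biofilm assay. The inducer was added at its PC25, PC50 or PC75 concentration together with the reference inhibitor at a fixed concentration. Reversal was taken as the reduction in the inhibitor's anti-biofilm activity.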

For data set [25], the system named is Escherichia coli. As to the kind of experiment: Reversal of N-(2-(4-(((3aR,8aR)-1,2,3,3a,8,8a-hexahydropyrrolo[2,3-b]indol-3a-yl)methyl)-1H-1,2,3-triazol-1-yl)ethyl)-4-hexylbenzamide-induced biofilm inhibition in Escherichia coli K-12 ER2718 at PC50 relative to control. The class given is functional. Also on record: scale not given: the % may be the effect or the level left. The procedure, abridged:
as §3

Data set [26] deals with Escherichia coli. As to the kind of experiment: Reversal of N-(2-(4-(((3aR,8aR)-1,2,3,3a,8,8a-hexahydropyrrolo[2,3-b]indol-3a-yl)methyl)-1H-1,2,3-triazol-1-yl)ethyl)-4-hexylbenzamide-induced biofilm inhibition in Escherichia coli K-12 ER2718 at PC25 relative to control. On the set-up: scale not given: the % may be the effect or the level left. The class given is functional. The procedure, abridged:
as §3

The subject of data set [27] is Escherichia coli. Nature of the data set: Reversal of N-(2-(4-(((3aR,8aR)-1,2,3,3a,8,8a-hexahydropyrrolo[2,3-b]indol-3a-yl)methyl)-1H-1,2,3-triazol-1-yl)ethyl)-4-hexylbenzamide-induced biofilm inhibition in Escherichia coli K-12 ER2718. The class given is functional, organism-based. The method in brief:
as §3

The subject of data set [28] is Escherichia coli. Nature of the data set: Induction of biofilm formation in Escherichia coli K-12 ER2718 assessed as concentration required for 75% promotion of biofilm formation after 24 hrs by crystal violet staining-based assay. The class given is functional. The procedure, abridged: as §1
For data set [29], the system named is Escherichia coli. Nature of the data set: Antimicrobial activity against Escherichia coli K-12 ER2718 assessed as effect on planktonic growth at 50 uM after 2 to 24 hrs. The class given is organism-based. The method in brief:
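Growth curve analysis of planktonic bacteria with each biofilm inducer at 50 μM, used to assess toxicity.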

Data set [30] has as its system Escherichia coli. As to the kind of experiment: Inhibition of biofilm formation in Escherichia coli K-12 ER2718 after 24 hrs by crystal violet staining-based assay. The class given is functional, organism-based. The note with it: K-12 ER2718, 24 h. The method in brief:
as §2

Consider `CCCCCCc1ccc(C(=O)NCCn2cc(Cc3c[nH]c4ccccc34)nn2)cc1`, for which the Activity in the data set on Escherichia coli [1] is 82.6 µM; in the data set on Escherichia coli [2] it was 47.8 µM; in the data set with Escherichia coli [3], “Non-toxic”; in the data set on Escherichia coli [4], “Non-toxic”; in the data set with Escherichia coli [5] it was “Non-toxic”; in the data set with Escherichia coli [6], “Non-toxic”. Moreover, the Activity result in the data set on Escherichia coli [7], in the data set with Escherichia coli [8], with Staphylococcus aureus [9], in the data set on Staphylococcus aureus [10], with Acinetobacter baumannii [11] and in the data set on Escherichia coli [12] was “Non-toxic” throughout. The Activity result in the data set on Staphylococcus aureus [13] is “Non-toxic”; with Staphylococcus aureus [14], “Non-toxic”; in the data set on Acinetobacter baumannii [15], “Non-toxic”; in the data set with Escherichia coli [16] it was “Non-toxic”; in the data set with Escherichia coli [17] it was >50%; with Escherichia coli [21] it was “Non-toxic”. In addition, the Activity result in the data set with Escherichia coli [22] is “Non-toxic”; in the data set with Escherichia coli [23] it was “Non-toxic”; with Escherichia coli [24], 87%; in the data set on Escherichia coli [25] it was 47%; with Escherichia coli [26], 7.7%; in the data set on Escherichia coli [27] it was “Dose-dependent effect”. For the same molecule, the Activity with Escherichia coli [28] was 160.7 µM; with Escherichia coli [29], “Non-toxic”. In addition, the results for the IC50 in the data set on Staphylococcus aureus [18] and in the data set on Staphylococcus aureus [19] were 313 µM and 174 µM, respectively. Also, in the data set with Acinetobacter baumannii [20], testing at 150 µM gave an inhibition of 25%.
`CCCCCCc1ccc(C(=O)NCCn2cc(C[C@@]34CCN[C@@H]3Nc3ccccc34)nn2)cc1`: the IC50 (in general, the concentration that gives 50% inhibition) in the data set on Staphylococcus aureus [18] was 3.4 µM; in the data set on Staphylococcus aureus [19] it was 12.5 µM; in the data set on Escherichia coli [30], 100 µM.
